Measurements: ChEMBL document CHEMBL2016548, “Synthesis and evaluation of anti-thrombotic activity of benzocoumarin amide derivatives” (Bioorg Med Chem Lett, 2012)
Activity calls are given as the source filed them. No cut-off for these calls is given here.

How the values were obtained:
[1] = tested on: Mus musculus; assay: Anti-thrombotic activity in collagen and adrenaline challenged mouse pulmonary thromboembolism model assessed as protection from paralysis or death at 30 uM/kg, po administered 60 mins prior to thrombotic challenge; type: functional
In short: (§1)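 Mice were dosed orally 60 min before the challenge, alongside a vehicle group. Pulmonary thromboembolism was then induced by tail-vein injection of a collagen plus adrenaline mixture. Groups held ten mice per test agent and five per reference drug or vehicle. The read-out was % protection against hind-limb paralysis or death.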

[2] = tested on: Mus musculus; assay: Increase of bleeding time in mouse at 30 uM/kg, po administered 60 mins prior to tail incision; type: ADME, organism-based; conditions: in vivo, 1 h
In short: (§2)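 Compound, aspirin or vehicle given orally 60 min before cutting the tail 2 mm from the tip, five mice per group. Blood was blotted onto filter paper every 10–15 s until flow stopped. Bleeding time is the interval from incision to cessation.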

[3] = tested on: Platelet; assay: Antiplatelet activity in mouse platelet rich plasma assessed as inhibition of ADP-induced platelet aggregation at 100 uM by aggregometry; type: functional, cell-free
In short: (§3)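 Mice anaesthetized with ether and bled by cardiac puncture. Platelet-rich plasma was pooled, split into sub-pools and spiked with compound or vehicle. Aggregation was induced with ADP or collagen and followed on a dual-channel aggregometer. Data given as mean ± SEM, n = 3, compared against vehicle control.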

[4] = tested on: Mus musculus; assay: Anti-thrombotic activity in collagen and adrenaline challenged mouse pulmonary thromboembolism model assessed as protection from paralysis or death at 30 mg/kg, po administered 60 mins prior thrombotic challenge; type: functional; in short: as §1
[5] = tested on: Mus musculus; assay: Increase of bleeding time in mouse at 30 mg/kg, po administered 60 mins prior to tail incision; type: ADME, organism-based; set-up: dose 30 mg/kg, route oral; conditions: in vivo, 1 h; in short: as §2
[6] = tested on: Platelet; assay: Antiplatelet activity in mouse platelet rich plasma assessed as inhibition of collagen-induced platelet aggregation at 100 uM by aggregometry; type: functional, cell-free; in short: as §3
[7] = tested on: Plasma; assay: Anticoagulant activity in mouse platelet poor plasma assessed as increase in prothrombin time at 30 uM by coagulometry; type: functional, cell-free
In short: (§4)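 Mice anaesthetized with ether and bled by cardiac puncture. Platelet-poor plasma was pooled, split into sub-pools and spiked with compound or vehicle. Thrombin time, prothrombin time and APTT were run with commercial kits per manufacturer's instructions on a semi-automated coagulometer. Data given as mean ± SEM, n = 3, compared against vehicle control.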

[8] = tested on: Plasma; assay: Anticoagulant activity in mouse platelet poor plasma assessed as increase in prothrombin time at 10 uM by coagulometry; type: functional, cell-free; in short: as §4
[9] = tested on: Platelet; assay: Antiplatelet activity in mouse platelet rich plasma assessed as inhibition of ADP-induced platelet aggregation at 30 uM by aggregometry; type: functional, cell-free; in short: as §3
[10] = tested on: Platelet; assay: Antiplatelet activity in mouse platelet rich plasma assessed as inhibition of collagen-induced platelet aggregation at 10 uM by aggregometry; type: functional, cell-free; in short: as §3
[11] = tested on: Platelet; assay: Antiplatelet activity in mouse platelet rich plasma assessed as inhibition of collagen-induced platelet aggregation at 30 uM by aggregometry; type: functional, cell-free; in short: as §3
[12] = tested on: Mus musculus; assay: Ex-vivo antiplatelet activity in mouse platelet rich plasma assessed as inhibition of ADP-induced platelet aggregation at 30 uM/kg, po for 3 days by aggregometry; type: functional
[13] = tested on: Mus musculus; assay: Ex-vivo anticoagulant activity in mouse platelet poor plasma assessed as increase in thrombin time at 30 uM/kg, po for 3 days by coagulometry; type: functional
In short: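 Mice were dosed orally for three days, then bled by cardiac puncture under ether anaesthesia. Thrombin time was measured in platelet-poor plasma with a commercial kit on a semi-automated coagulometer and compared with vehicle-treated controls.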

[14] = tested on: Platelet; assay: Antiplatelet activity in mouse platelet rich plasma assessed as inhibition of ADP-induced platelet aggregation at 10 uM by aggregometry; type: functional, cell-free; in short: as §3
[15] = tested on: Plasma; assay: Anticoagulant activity in mouse platelet poor plasma assessed as increase in activated partial thromboplastin time at 10 uM by coagulometry; type: functional, cell-free; in short: as §4
[16] = tested on: Plasma; assay: Anticoagulant activity in mouse platelet poor plasma assessed as increase in thrombin time at 30 uM by coagulometry; type: functional, cell-free; in short: as §4
[17] = tested on: Plasma; assay: Anticoagulant activity in mouse platelet poor plasma assessed as increase in thrombin time at 10 uM by coagulometry; type: functional, cell-free; in short: as §4
[18] = tested on: Plasma; assay: Anticoagulant activity in mouse platelet poor plasma assessed as increase in activated partial thromboplastin time at 30 uM by coagulometry; type: functional, cell-free; in short: as §4
[19] = tested on: Mus musculus; assay: Ex-vivo antiplatelet activity in mouse platelet rich plasma assessed as inhibition of collagen-induced platelet aggregation at 30 uM/kg, po for 3 days by aggregometry; type: functional

In the case of `Cc1cc(=O)oc2c1ccc1c(OCC(=O)N3CCCCC3)cccc12`, the Activity [1] is reported as 30% and the Activity [2] is reported as 58.5%.
With `Cc1cc(=O)oc2c1ccc1c(OCC(=O)NC3CCCCC3)cccc12` the Activity [1] was 10% and the Activity [2] was 0%.
`CC(=O)Oc1ccccc1C(=O)O` [ASPIRIN] was tested, and the inhibition [3] was “Active”, the Activity [4] was 37% and the Activity [5] was 100%. For the same compound, the inhibition [6] was “Active”.
`COc1cc(NC(=O)COc2cccc3c2ccc2c(C)cc(=O)oc23)cc(OC)c1OC` gave an Activity [1] of 20% and an Activity [2] of 41.7%.
In the case of `COc1ccc(CNC(=O)COc2cccc3c2ccc2c(C)cc(=O)oc23)cc1`, the Activity [1] is reported as 10% and the Activity [2] is reported as 8.2%.
In the case of `Cc1cc(=O)oc2c1ccc1c(OCC(=O)N3CCOCC3)cccc12`, the Activity [1] is reported as 30% and the Activity [2] is reported as 66.8%.
`Cc1ccc(CNC(=O)COc2cccc3c2ccc2c(C)cc(=O)oc23)cc1C` was tested, and the Activity [2] was 58.5%.
With `Cc1cc(=O)oc2c1ccc1c(OCC(=O)NC(C)C)cccc12` the Activity [1] was 10% and the Activity [2] was 66.5%.
Compound `Cc1cc(=O)oc2c1ccc1c(OCC(=O)N3CCN(C)CC3)cccc12` has an Activity [1] of 10% and an Activity [2] of 8.5%.
`Cc1cc(=O)oc2c1ccc1c(OCC(=O)NC(C)(C)C)cccc12` was tested, and the Activity [7] was “inactive”, the Activity [8] was “inactive” and the Activity [1] was 40%. The inhibition [9] was “Active”, the inhibition [10] was “inactive” and the inhibition [11] was “Active”. For the same compound, the “inhibition (INH)” value [12] was 38%, the Activity [13] was 74% and the inhibition [14] was “inactive”. The Activity [15] was “inactive”, the Activity [2] was 96.5% and the Activity [16] was “Active”. The Activity [17] was “inactive”, the Activity [18] was “inactive” and the “inhibition (INH)” value [19] was 90%.
With `Cc1cc(=O)oc2c1ccc1c(OCC(=O)Nc3ccc(S(N)(=O)=O)cc3)cccc12` the Activity [1] was under 10% and the Activity [2] was 16.5%.
Work on `Cc1cc(=O)oc2c1ccc1c(OCC(=O)Nc3cccc(C(=O)O)c3)cccc12` yielded an Activity [1] of under 10% and an Activity [2] of 8.5%.
`CCCNC(=O)COc1cccc2c1ccc1c(C)cc(=O)oc12` was tested, and the Activity [7] was “inactive”, the Activity [8] was “inactive” and the Activity [1] was 40%. For the same compound, the inhibition [9] was “Active”, the inhibition [10] was “inactive” and the inhibition [11] was “Active”. For the same compound, the inhibition [14] was “inactive”, the Activity [15] was “inactive” and the Activity [2] was 91.5%. For the same compound, the Activity [16] was “Active”, the Activity [17] was “inactive” and the Activity [18] was “inactive”.
In the case of `Cc1cc(=O)oc2c1ccc1c(OCC(=O)NCCCO)cccc12`, the Activity [7] is reported as “inactive”, the Activity [8] is reported as “inactive” and the Activity [1] is reported as 45%. The inhibition [9] was “Active”, the inhibition [10] was “inactive” and the inhibition [11] was “Active”. The inhibition [14] was “inactive”, the Activity [15] was “inactive” and the Activity [2] was 112.5%. The Activity [16] was “Active”, the Activity [17] was “inactive” and the Activity [18] was “inactive”.
`Cc1cc(=O)oc2c1ccc1c(OCC(=O)NCc3ccccc3)cccc12` showed an Activity [1] of 10% and an Activity [2] of 8.5%.
